According to ChEMBL document CHEMBL4513216, “Probing the Open Global Health Chemical Diversity Library for Multistage-Active Starting Points for Next-Generation Antimalarials” (ACS Infect Dis, 2020):

Test: Toxicity liver stage against HepG2, at 10uM
Assay type: cell-based
Parameters: test concentration 10 uM, cell line HepG2-A16-CD81EGFP
Conditions: human, HepG2-A16-CD81EGFP cells; read-out: INHIBITION
Procedure, shortened: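 Uninfected HepG2-A16-CD81EGFP cells, 3 × 10^3 per well, 1536-well, plated on prespotted compound at 10 μM final, parasite-free screening media added to match infected plates; puromycin 10 μM positive, DMSO 0.5% negative; run in parallel with 48 h PbLuc assay at 37 °C, 5% CO2; viability by CellTiter-Glo luminescence, normalized to controls.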

| SMILES | cytotoxicity at 10 µM [%] |
| --- | --- |
| Cn1nnc2c(N3CC(C(=O)NCc4ccccc4F)C3)ncnc21 | 0.447 |
| CCCc1nnsc1C(=O)NCC(O)c1ccoc1 (stereo unspecified) | 4.25 |
| CN(C)c1cccc(C(=O)N2CCc3ccc(=O)[nH]c3CC2)c1 | 9.23 |
| CN(C)CC1CSCCCN1C(=O)Nc1ccc(C(C)(C)C)cc1 (stereo unspecified) | 6.79 |
| CCN1C[C@H]2CCN(C(=O)NC3CCCC3)CC[C@H]2S1(=O)=O | -3.52 |
| CCO[C@@H]1CO[C@@]2(CCCN(C(=O)COc3ccccc3OC)C2)C1 | 3.51 |
| CCN(CC)CCNC(=O)c1cc(C(C)C)nc(N2CCCC2)n1 | -2.44 |
| O=C(NCCc1cc(N2CCOCC2)nc(N2CCCC2)n1)C1CC1 | 6.8 |
| Cc1nonc1CNC(=O)C(C)Oc1ccccc1F (stereo unspecified) | 2.57 |
| Cc1cn[nH]c1C1CCCN1Cc1ccc(F)c(F)c1 (stereo unspecified) | 4.14 |
| CN1CCCC1(CCCc1cccnc1)C(=O)NCc1nccn1C (stereo unspecified) | 0.732 |
| Oc1cc(C2CCCCN2C2CCCC2)nc(-c2cccnc2)n1 (stereo unspecified) | 11.2 |
| Cc1cccc(CN2CCCC[C@H]3CN(c4ncccn4)C[C@H]32)c1 | 1.18 |
| CN1CCCCC1c1ccc(-n2ccnc2)nc1 (stereo unspecified) | 5.01 |
| CN1CCC(c2cccc(-c3ccc(C(=O)O)cc3)n2)CC1 | -0.358 |
| COc1ccc(S(=O)(=O)N2C[C@H](OC)[C@]3(CCCO3)C2)cc1 | 1.64 |
| COc1ncccc1C(Cc1ccsc1)NC(=O)Cn1cccnc1=O (stereo unspecified) | -5.47 |
| CN(C)S(=O)(=O)N1CCCC(c2cccc(Cc3ccccc3F)n2)C1 (stereo unspecified) | 40.4 |
| Cc1ncc(CNC(=O)Cc2ccc(Cl)cc2)c(C2CCCN2C)n1 (stereo unspecified) | -0.696 |
| Cc1cccc(CS(=O)(=O)CC(O)Cn2cccn2)c1 (stereo unspecified) | -2.07 |
| Cc1cc(NC(=O)c2ccc(N3CCOCC3)c(F)c2)[nH]n1 | -33.9 |
| Cc1noc(OCc2csc(C)n2)n1 | -2.54 |
| CNC(=O)Cn1ccc2ccc(NC(=O)NC(C)C(C)C)cc21 (stereo unspecified) | 3.36 |

| SMILES | cytotoxicity at 10 µM [%] |
| --- | --- |
| CCC(O)(CNCc1ncc[nH]1)c1ccc(Br)cc1 (stereo unspecified) | 3.54 |
| CS(=O)(=O)N1CCCN(CCCSCc2ccccc2)CC1 | -2.35 |
| COc1ccc(C2CCCN2c2nnc(C)s2)c(OC)c1 (stereo unspecified) | 9.74 |
| CCN(CC1CCOC1)C(=O)c1ccc(COc2ccccc2C#N)o1 (stereo unspecified) | 3.34 |
| CN(Cc1nccn1C)S(=O)(=O)N1CCCC1c1ccco1 (stereo unspecified) | 3.21 |
| CC(C)(C)C(=O)NCCNCc1ccc(Cl)c2cccnc12 | -11.4 |
| O=c1[nH]ncc(NCCOc2cccc(Br)c2)c1Cl | 41.8 |
| COC(=O)Cc1cccc(NC(=O)Cc2ccon2)c1 | -2.93 |
| O=C(CCCc1ccccn1)NCC(O)c1c(F)cccc1F (stereo unspecified) | -7.85 |
| COc1cccc(SCC(=O)N2CCCC(N3CCCC3=O)C2)c1 (stereo unspecified) | 6.16 |
| CC(C)C(O)CNC(=O)CCCc1ccccn1 (stereo unspecified) | 0.665 |
| CC(C)CNC(=O)c1ccc(NC(=O)NC2CC2)cc1Cl | 2.56 |
| CCc1ccsc1C(=O)N1CCN(C(=O)c2ccc(C)o2)CC1 | 6.98 |
| O=C(c1cc(-n2cccn2)ccn1)N(CC1CCC1)CC(F)(F)F | 6.4 |
| Cc1cc(C)c(CNc2ncnc3c2cnn3C)c(=O)[nH]1 | 8.63 |
| Cc1ccc(CCCC(=O)N2CCN(C3CCCN(C)C3)CC2)s1 (stereo unspecified) | 5.82 |
| CC(=O)c1c(F)cccc1NCC(O)c1ccc(F)c(F)c1 (stereo unspecified) | 13.3 |
| Cc1ccc2c(c1)C(NC1CCN(C)CC1)CCCO2 (stereo unspecified) | -8.2 |
| CC(O)CCN(C)c1nc2ccccc2c(=O)[nH]1 (stereo unspecified) | 12.6 |
| Cc1cc(C)c(C(=O)N2CCc3c(ncn3CCc3ccccc3)C2)[nH]1 | 7.13 |
| CCCn1nc(-c2nc(COC)no2)ccc1=O | -11.6 |
| Cc1cc(C)c(S(=O)(=O)Nc2ccccc2CC(F)(F)F)cc1C(=O)O | -1.47 |
| CNC(=O)Cc1noc(Cc2ccc3c(c2)CCCC3)n1 | -14.1 |

| SMILES | cytotoxicity at 10 µM [%] |
| --- | --- |
| Cc1cnn(CC(C)Nc2nc(C)cc(N(C)C)n2)c1 (stereo unspecified) | 7.07 |
| CCc1cnc(CCNC(C)CC(=O)Nc2cccc(C)c2C)s1 (stereo unspecified) | 6.69 |
| O=C(c1ccc(F)c(F)c1)N1CCCC1CN1CCCC1 (stereo unspecified) | 2.92 |
| Cc1ccc(O)c(CNC2CCc3nc(C(C)C)nn3C2)n1 (stereo unspecified) | -8.54 |
| Cc1ncsc1C(=O)NCCOc1ncc(Cl)cc1Cl | 7.67 |
| CCOCC1CN(C(=O)c2ccoc2)Cc2cnn(C)c21 (stereo unspecified) | 0.13 |
| Cc1noc([C@@H]2C[C@H]3OCC[C@H]3N(Cc3ccoc3)C2)n1 | -71.4 |
| COCC(=O)N1CCc2ncc(Cn3cncn3)n2CC1 | -81 |
| Cc1ccc(CN2C[C@@H](C(=O)Nc3cccnc3)C[C@H]3OCC[C@H]32)o1 | 3.82 |
| CN1CC(=O)N(c2ccsc2)CC12CCN(C(=O)c1ccc[nH]1)C2 (stereo unspecified) | -71.8 |
| CC(C)c1cc(C(=O)N2CC[C@@H](c3ccc4c(c3)OCO4)[C@H](O)C2)[nH]n1 | 3.29 |
| Oc1cccc2ccc(CN3CCC4(CCNCC4)C3)nc12 | -6.19 |
| Cn1c(C(N)=O)cc2c1CN(C(=O)C1CCCN(C3CCCC3)C1)CC2 (stereo unspecified) | -47.1 |
| Cc1cc(CN(C)C(=O)c2cccc(CCC(C)(C)O)c2)no1 | -2.02 |
| COc1cc(Cl)cc(CN2CCCC(N3CCOCC3)C2)c1OC (stereo unspecified) | 0.944 |
| CCN(Cc1nc(C)no1)C(=O)C1CC(=O)N(Cc2cccnc2)C1 (stereo unspecified) | 4.03 |
| CCn1nc(C)c(CNC(=O)C2COc3ccccc3C2)c1C (stereo unspecified) | 9.39 |
| CCc1ccc(CN2CCN(Cc3ncc[nH]3)[C@H]3CS(=O)(=O)C[C@H]32)nc1 | -0.235 |
| Cc1nnc(CN2CCOC(c3ccc(Cl)c(Cl)c3)C2)o1 (stereo unspecified) | -1.11 |
| CCOC(=O)C1CCCCN1Cc1c[nH]nc1-c1cc2ccccc2o1 (stereo unspecified) | 4.8 |
| CCNC(=O)[C@@H]1C[C@@H](NC(=O)c2ccc(C)cc2O)CN1CCCSC | -125 |
| Cc1nc(CNC(=O)c2cc(COc3ccccc3)[nH]n2)n[nH]1 | 8.52 |
| Cc1nc(C)c(C)c(N2C[C@@H](CN3CCCN(C)CC3)[C@@H](CO)C2)n1 | -10.4 |

| SMILES | cytotoxicity at 10 µM [%] |
| --- | --- |
| Cc1cc(C)n2nc(CC(=O)N3CC[C@H]4NCCC[C@]4(CO)C3)nc2n1 | -0.363 |
| CN(C)CCNc1cc(-c2ccccc2C(N)=O)c2cc[nH]c2n1 | 0.343 |
| CSc1ccc(CN(CCO)C(=O)CCOc2ccccc2)cc1 | 2.08 |
| O=c1[nH]c(COc2cccc(F)c2)nc2c1CCNC2 | 10.1 |
| CCCc1cncnc1N1CCC2(CCC(=O)N(CCOC)C2)CC1 | 1.86 |
| COCc1cn(CC2CCN(Cc3c(C)[nH]c4ccccc34)CC2)nn1 | -5.36 |
| Cc1ccc2nc(C)cc(C(=O)NC(C)c3nnn[nH]3)c2c1 (stereo unspecified) | 7.8 |
| Cc1cc(-c2nn3c(C)nnc3s2)n[nH]1 | 6.52 |
| O=C(Nc1cnc2n1CCCC2)C1CCCN1C1CCNCC1 (stereo unspecified) | 11.6 |
| CN(Cc1ccc(C(=O)Nc2sccc2C#N)cc1)Cc1ccno1 | -1.65 |
| O=C(CCc1cc2n(n1)CCN(Cc1ncc[nH]1)C2)N1CCCC1 | -5.77 |
| CCC(NC(=O)c1c(C(=O)O)cnn1C)c1ccc(C)cc1C (stereo unspecified) | -7.58 |
| Cc1c2c(C(F)F)cc(SCC(=O)O)nc2nn1C | -9.38 |
| Cc1ccc(C(C)NC(=O)CNCCn2cccn2)cc1C (stereo unspecified) | -6.63 |
| Cc1cc(CNC(=O)CCc2c(C)nc3cc(O)nn3c2C)no1 | -3.27 |
| COCCN1CCC(NCc2cccc(C)c2)C1 (stereo unspecified) | 2.76 |
| Cc1nccc(-c2cccc(NCC(=O)N3CCOC(C)C3)c2)n1 (stereo unspecified) | -0.776 |
| Cn1ccnc1CN1CCCN(C(=O)c2cccc(CC#N)c2)CC1 | -2.13 |
| CC(=O)N1CCCN(C(=O)NCc2ccc(-c3ccn[nH]3)cc2)CC1 | 0.322 |
| NC(=O)NCC1CCCCN1C(=O)c1cc(F)cc(F)c1 (stereo unspecified) | -8.15 |
| Cc1ccc(-n2nnc(C(=O)NC(C)C)c2C2CC2)cc1 | -3.37 |
| NC(=O)c1ccc(OCC(=O)NS(=O)(=O)c2ccc3c(c2)CCC3)cc1 | -8.89 |
| CCNC(=O)NC(=O)CN1CCC(c2cccc(F)c2)C1 (stereo unspecified) | -9.45 |

| SMILES | cytotoxicity at 10 µM [%] |
| --- | --- |
| O=C(COCCOc1ccccc1)N1CCCC(n2ccnc2)C1 (stereo unspecified) | -19.6 |
| Cc1nc(C)n(CC2CCCN(CC3CCCCC3)C2)n1 (stereo unspecified) | 2.04 |
| O=C(NCCn1nc2ccccn2c1=O)c1cc[nH]n1 | 3.45 |
| CC(C)(NCC(=O)NCC(F)(F)F)c1ccc2c(c1)OCCO2 | -8.23 |
| O=C(Cc1ccc2c(c1)OCCO2)NCCc1nnc2n1CCC2 | -9.78 |
| c1cnc(-c2nc(CN3CCCC(Cn4cncn4)C3)cs2)nc1 (stereo unspecified) | -7.91 |
| Cc1cc(CN(C)C(=O)NCC(C)N2CCc3ccccc32)no1 (stereo unspecified) | -5.43 |
| Cc1ccc([C@]2(O)CC[C@H]3CN(Cc4cccc(F)c4F)C[C@H]32)nc1 | -8.38 |
| Cc1cc(C[C@@H]2CCC[C@H]2NCc2cccc(F)c2F)on1 | -0.474 |
| COc1ccc(CN(Cc2cncn2C)CC2CCCO2)cc1OC (stereo unspecified) | -3.06 |
| Cc1cc(N(C)C)nc(C2CCCN2)n1 (stereo unspecified) | -11.1 |
| CN(C)C(=O)COC[C@@]12CCC[C@@H]1CNC2 | 0.903 |
| COC1COC2(CCN(CC3CC3)CC2)C1 (stereo unspecified) | -103 |
| COCC1CN(Cc2c(C)noc2C)Cc2ccnn2C1 (stereo unspecified) | -89.3 |
| Cc1cccc(C(=O)N2CCc3ncnc(C4CCOC4)c3CC2)n1 (stereo unspecified) | -69.8 |
| Cc1ccc(C(=O)N2CC[C@@H](N(C)C)[C@@H]2Cc2cnn(C)c2)cn1 | -73.4 |
| Cn1cccc1C(=O)NCc1cn2c(n1)CN(Cc1cccnc1)CC2 | -113 |
| COc1ccc(CN2C[C@H]3CC[C@@H](C2)N(S(C)(=O)=O)C3)cc1 | -5.75 |
| Cc1ncsc1CN1C[C@@H]2CC[C@H]1CN(Cc1ccccc1)C2 | -14.1 |
